LMPTP inh: LMPTP (human) inhibition; recombinant LMPTP-A, OMFP fluorogenic substrate, fluorescence intensity; inhibition, % at 20 µM; 360,000 compounds, 0.22% hits;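 active = compounds that cut the enzyme signal by at least half of the control window in the single-dose screen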;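 also: plate controls were DMSO wells with enzyme plus substrate for no effect and substrate without enzyme for full effect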
Target sequence (P24666 whole entry, looked up): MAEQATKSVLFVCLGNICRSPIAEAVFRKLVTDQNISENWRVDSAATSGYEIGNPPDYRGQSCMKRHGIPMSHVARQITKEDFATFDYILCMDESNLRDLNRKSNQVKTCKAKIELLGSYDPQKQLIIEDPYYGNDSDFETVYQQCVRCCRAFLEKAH
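test system = LMPTP-A | amount = 0.625 nM LMPTP-A final | reagent = fluorogenic phosphatase substrate OMFP at 400 µM final | incubation = 50 min at room temperature | benchmarks = no-enzyme low control, uninhibited high control | medium = Bis-Tris pH 6.0, DTT, detergent | signal = fluorescence intensity of OMFP turnover product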
DNMT1 inh: DNMT1 (human) enzyme inhibition | P26358 | AID 588458 | 360,000 compounds, 0.83% hits | DNMT1 molecular beacon, Hinp1I cleavage, fluorescence | inhibition (reported as % activation of signal), % at 10 µM; in the data active = inhibition above about 50%
Scp1 inh: inhibitors of human Scp-1 phosphatase. Q9GZU7. Recombinant Scp1, phosphopeptide, malachite green phosphate absorbance. inhibition, % at 20 µM. 340,000 compounds, 0.88% hits. AID 493091;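 active = inhibition above about 50% at 20 µM, limit read from the data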;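 also: plate controls were DMSO wells with enzyme for no effect and wells lacking enzyme for full effect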
Target sequence (Q9GZU7 76-261 limits assumed): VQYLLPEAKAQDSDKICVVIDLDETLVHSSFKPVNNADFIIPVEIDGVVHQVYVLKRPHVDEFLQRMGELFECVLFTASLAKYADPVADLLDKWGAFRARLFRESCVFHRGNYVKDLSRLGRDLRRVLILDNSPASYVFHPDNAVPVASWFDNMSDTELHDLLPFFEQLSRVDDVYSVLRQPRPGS
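Assay system: SCP-1 catalytic fragment, aa 76-261 | Buffer or medium: Tris acetate buffer pH 5.5 with MgCl2 and Tween-20 | Compound: One concentration, 20 µM, with 1.0% DMSO | Also added: Phospho 17-mer peptide substrate | Signal: Absorbance at 630 nm | Incubation: 45 min enzyme reaction at room temperature | Measure: % inhibition of SCP-1 phosphate liberation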
SUMO1 PPI mod: alters human SUMO1 binding to SIM partners. 360,000 compounds, 0.33% hits. SUMO1 binding to a labelled peptide, TR-FRET, 1 h. P63165. inhibition, % at 20 µM; in the data active = inhibition above about 37%
Target sequence (P63165 whole entry, looked up): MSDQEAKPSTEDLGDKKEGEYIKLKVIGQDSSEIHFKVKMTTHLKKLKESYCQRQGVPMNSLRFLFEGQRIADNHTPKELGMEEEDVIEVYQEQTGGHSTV
STEP inh: blocks human striatal-enriched tyrosine phosphatase | P54829 | recombinant STEP, OMFP fluorogenic substrate, fluorescence | inhibition, % at 20 µM | 360,000 compounds, 0.25% hits | AID 588621;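 active = inhibition at 20 µM, scaled per plate between control wells, above about 37%, limit read from the data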;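 also: 0% = DMSO with enzyme and substrate and 100% = substrate only without enzyme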
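Assay system: isolated STEP enzyme. Buffer or medium: pH 6.0 Bis-Tris with DTT and Tween 20. Also added: fluorogenic phosphatase substrate OMFP at 25 µM final. Dosing: 20 µM, 1% DMSO. Timing: 20 min reaction, room temperature, in the dark. Measured by: fluorescence intensity, excitation 480 nm, emission 540 nm. Evaluation: normalized % inhibition.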
Active calls of the source: *; x = no result shown; ! = not active in a repeat. Shown are actives, neighbours in structure and some others; about 1.7% of the full set was active somewhere.

SMILES | LMPTP inh | DNMT1 inh | Scp1 inh | SUMO1 PPI mod | STEP inh
Cc1cc(C(=O)N/N=C/c2cc(N=Nc3ccccc3)ccc2O)n[nH]1 | 6 | 5 | 64* | -6 | 6
O=C(COC(=O)c1ccc([N+](=O)[O-])s1)NC(c1ccccc1)c1ccccc1 | -1 | 28 | 2 | 59* | -1
CC(C)CS(=O)(=O)C1=NN2C(=N)/C(=C\c3ccc(OC(=O)c4ccco4)cc3)C(=O)N=C2S1 | 5 | 10 | 69* | -6 | 10
N#C/C(=C\c1ccc(OCc2ccc(Cl)cc2)cc1)C(=O)Nc1cccc(C(=O)O)c1 | 36 | 62* | 14 | 66* | 58*
O=C(CCc1ccccc1)N=C1SC2CS(=O)(=O)CC2N1Cc1ccc(F)cc1 (centres undefined) | 1 | 2 | 4 | -4 | -1
CC(C)(C)c1ccc(C(=O)C2CCCN(C(=O)CCn3cncn3)C2)cc1 (centres undefined) | -1 | 2 | 1 | 2 | -2
O=c1c2c([N+](=O)[O-])cc([N+](=O)[O-])cc2sn1-c1ccc(Br)cc1 | -1 | -15 | 94* | -18 | 0
CCC[n+]1c2ccccc2cc2ccccc21 | 1 | 3 | 55* | -10 | 0
S=C1NC[C@H](Cc2ccccc2)N1CCCCC1CCCCC1 | 2 | -10 | 0 | 4 | 0
N[C@@H](Cc1cc(I)c(Oc2ccc(O)c(I)c2)c(I)c1)C(=O)O | 32 | 77*! | 27 | 40*! | -3
CSc1ccccc1NC(=O)c1cc2c(=O)n3ccccc3nc2s1 | 1 | 3 | -6 | -3 | 1
CCCCn1c(N)c(-c2nc3ccccc3s2)c2c([N+](=O)[O-])nn(C)c(=O)c21 | 1 | -14 | 3 | -4 | 3
c1nc(SSc2ncnc3nc[nH]c23)c2[nH]cnc2n1 | 47* | 1 | 27 | 1 | -2
Cc1csc2nc(O)c(C(=O)NCc3ccc4c(c3)OCO4)c(=O)n12 | 53* | 0 | -5 | 7 | 1
O=C(CSc1nc(-c2ccccc2)nc2ccccc12)Nc1cccc(C(=O)O)c1 | 0 | 2 | 24 | 11 | 2
Cn1c(=O)c2nc3ccccc3nc2n(C)c1=O | 0 | 4 | -5 | -30 | -2
Cc1noc(C)c1S(=O)(=O)NC(=O)C1(C)CCN1C(=O)Cc1ccc(Cl)cc1Cl (centres undefined) | -2 | -4 | x | 27 | 2
COc1ccc2nc(NC(=O)c3ccc4ncsc4c3)sc2c1 | -1 | -10 | 0 | 43* | -3
Cc1cccc(OCCOCCN2CCNCC2)c1C | -3 | 17 | 0 | -2 | -2
O=C1C=C(N2CCOCC2)c2ccccc2C1=O | 11 | 82* | 0 | 40* | 1
O=C(N=Nc1c(O)[nH]c2ccccc12)c1ccccc1NS(=O)(=O)c1cccs1 | 1 | -2 | -6 | -1 | 1
CCOc1ccc(/C=C2\CCCc3c2nc2ccccc2c3C(=O)O)cc1OC | -6 | 78* | x | -19 | -78
COc1ccc(OC)c(C2CC(=O)N3CN(c4ccccc4)CSC3=C2C#N)c1 (centres undefined) | 1 | -18 | -5 | 3 | -1
O=C(c1ccc(CSc2nc3ccncc3[nH]2)cc1)N1CCN(c2cccc(Cl)c2)CC1 | 66* | -10 | -9 | 9 | 6
O=C(Nc1ccn(Cc2ccc(Cl)cc2)n1)c1ccc2c(c1)OCO2 | -1 | -8 | -5 | 40* | -1
SMILES | LMPTP inh | DNMT1 inh | Scp1 inh | SUMO1 PPI mod | STEP inh
CCN1CCN(c2ccc(Nc3ccnc4ccccc34)cc2)CC1 | 67* | 7 | -2 | -28 | -3
CN(C)c1ccc(/C=C/c2cc[n+](C)cc2)cc1 | 7 | -16 | 96* | -70 | 2
O=C(CSc1nc2ccccc2c(=O)[nH]1)c1ccc(O)c(O)c1 | 18 | 14 | 55* | 22 | 2
COc1ccc(C2NC(=O)NC3=C2CCc2ccccc23)cc1 (centres undefined) | 17 | 79* | -4 | 11 | 8
CCc1ccc(CNc2ccc(O)cc2)cc1 | 21 | 75* | -3 | 74* | 15
O=C(NC(c1ccc(Cl)cc1)c1ccsc1)C1CCN(CCOc2ccc(Cl)cc2)CC1 (centres undefined) | 1 | -4 | x | 2 | 0
COc1ccc(S(=O)(=O)NCc2csc(-c3cccnc3)n2)cc1 | -1 | 2 | -5 | 43* | -2
NC1=NC[C@@H](CC2CCCCC2)N1CCc1cc(C(F)(F)F)cc(C(F)(F)F)c1 | -1 | 62* | 16 | -84 | 4
COc1ccc(Sc2ccc(/C=C3\C(=O)NN(c4ccccc4)C3=O)o2)cc1 | 4 | 56* | 35 | 7 | 8
CC(=O)OCC1=C(C(=O)O)N2C(=O)C(NC(=O)c3ccc(F)cc3)C2SC1 (centres undefined) | 1 | 2 | 15 | 0 | 0
Cc1cc(C)cc(C(=O)NCCC(=O)N2CCC3(CC2)NCCc2[nH]cnc23)c1 | -2 | 0 | 0 | 2 | 15
Cc1ccc(S(=O)(=O)N2CCN(C(=O)c3ccccc3)CC2)cc1 | -1 | 2 | -9 | 1 | 1
N#C/C(=C\c1coc2ccc(O)cc2c1=O)C(=O)Nc1nc2ccccc2s1 | 9 | 84* | 9 | -20 | -89
CSc1nc2n(n1)C(c1cccc(F)c1)C(C(=O)Nc1ccc(C)cc1C)=C(C)N2 (centres undefined) | -3 | 38 | -12 | -1 | -8
Cc1ccc(/C=N/N2CCN(c3ccccn3)CC2)cc1 | 1 | -1 | -6 | -5 | -2
O=C(CCCN1C(=O)/C(=C\c2ccccc2)SC1=S)Nc1cccc(C(=O)O)c1 | 1 | 1 | -7 | -24 | -1
CC(=O)NCCNc1nc2cc(-c3cccc(C(F)(F)F)c3)sc2c(=O)n1C | 3 | 8 | x | -25 | 0
Cc1ccc2nc(-c3cc(-c4ccccc4)no3)cn2c1 | 6 | 27 | 0 | 62* | 2
CC(=O)NC12CC3CC(C1)CC(C(=O)Nc1nc4ccc(S(C)(=O)=O)cc4s1)(C3)C2 | -1 | 2 | -8 | 1 | -2

Screening data (PubChem)
